From ChEMBL document CHEMBL3758168, “Hybrid triazoles: Design and synthesis as potential dual inhibitor of growth and efflux inhibition in tuberculosis” (Eur J Med Chem, 2016) come the findings set out here.

Values after ≈ are worked out from the molar mass of the structure shown. A value given as a limit tells only on which side of the number the result lay.

The test system of assay [1] is Mycolicibacterium smegmatis. As to the kind of experiment: Anti-tubercular activity against Mycobacterium smegmatis MC2 155 ATCC 700084 after 3 days by microdilution method. It is filed as functional. The settings on record: MC2 155 ATCC 700084, 72 h. The gist of the method:
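M. smegmatis mc2155 grown in MB7H9 + 10% OADC at 37 °C with shaking to OD600 0.8. Inoculum set to 0.5 McFarland, diluted 1:100, and mixed 1:1 with two-fold serial dilutions in MB7H9. Plates incubated 3 days at 37 °C with growth and sterility controls. MIC taken as the lowest concentration with no visible growth.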

A short description of assay [2]: Cytotoxicity against human MDM assessed as cell viability after 3 days by Alamar blue dye-based fluorocytometric analysis relative to control. To be noted: 72 h. (In general: Alamar Blue is a resazurin reagent that responds to reducing activity.)
Assay [3] concerns Mycobacterium tuberculosis. As to the kind of experiment: Anti-tubercular activity against Mycobacterium tuberculosis H37Rv ATCC 27294T after 7 days by mircodilution method. It counts as functional. The settings on record: 168 h. An outline of the steps: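 H37Rv grown static in MB7H9 + 10% OADC at 37 °C to OD600 0.8, then diluted to about 10^5 cells/ml. Mixed 1:1 with two-fold serial dilutions in MB7H9/OADC and incubated 7 days at 37 °C. MTT added to final 2.5% and plates incubated overnight. MIC is the lowest concentration with no colour change. Run in triplicate.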

Consider `CCOC(=O)CC(=O)CSc1nnc(COc2ccccc2C2=NOC(c3ccc(Cl)cc3Cl)C2)n1NC(C)=O` (stereo unspecified), for which inhibition of growth in assay [1] (MIC) required 512 µg/mL (≈ 844 µM). For `CCSc1nnc(COc2ccccc2C2=NOC(c3ccc(Cl)cc3Cl)C2)n1NC(=O)CCl` (stereo unspecified), in assay [1], inhibition of growth (MIC) required 512 µg/mL (≈ 947 µM). With `CSc1nnc(COc2ccccc2C2=NOC(c3ccc(Cl)cc3Cl)C2)n1NC(=O)CCl` (stereo unspecified), the MIC in assay [1] was 32 µg/mL (≈ 60.7 µM). In addition, the IC50 in assay [2] is 2.7 µg/mL (≈ 5.12 µM).

Consider `C/C=C/Sc1nnc(COc2ccccc2C2=NOC(c3ccc(Cl)cc3Cl)C2)n1NC(=O)CCl` (stereo unspecified), for which the MIC in assay [1] was more than 512 µg/mL.

Compound `C/C=C/Sc1nnc(COc2ccccc2C2=NOC(c3ccc(Cl)cc3Cl)C2)n1NC(C)=O` (stereo unspecified) displayed an MIC in assay [1] of 512 µg/mL (≈ 988 µM). As to `CCCCSc1nnc(COc2ccccc2C2=NOC(c3ccc(Cl)cc3Cl)C2)n1NC(=O)c1ccccc1` (stereo unspecified), the MIC in assay [1] was determined as 64 µg/mL (≈ 107 µM). Besides, in assay [2], the concentration for half-maximal inhibition (IC50) was 2.5 µg/mL (≈ 4.19 µM). Compound `C/C=C/Sc1nnc(COc2ccccc2C2=NOC(c3ccc(Cl)cc3Cl)C2)n1NC(=O)c1ccccc1` (stereo unspecified) had an MIC in assay [1] of 128 µg/mL (≈ 221 µM). `Nn1c(S)nnc1COc1ccccc1C1=NOC(c2ccc(Cl)cc2Cl)C1` (stereo unspecified) yielded an MIC in assay [1] of 2 µg/mL (≈ 4.58 µM). For the same compound, the IC50 in assay [2] is 87.3 µg/mL (≈ 200 µM). In turn, `CC(=O)Nn1c(COc2ccccc2C2=NOC(c3ccc(Cl)cc3Cl)C2)nnc1SCC(C)C` (stereo unspecified) came in with a minimum inhibitory concentration (MIC) in assay [1] of more than 256 µg/mL. For `O=C(CCl)Nn1c(S)nnc1COc1ccccc1C1=NOC(c2ccc(Cl)cc2Cl)C1` (stereo unspecified), the MIC in assay [1] stood at 16 µg/mL (≈ 31.2 µM). Besides, the IC50 in assay [2] was determined as 3.2 µg/mL (≈ 6.24 µM).

For the compound `CCSc1nnc(COc2ccccc2C2=NOC(c3ccc(Cl)cc3Cl)C2)n1NC(=O)c1ccccc1` (stereo unspecified), 4 µg/mL (≈ 7.04 µM) was the least that counted as inhibitory in assay [1] (MIC). The IC50 in assay [2] is 1.8 µg/mL (≈ 3.17 µM).

Compound `CCOC(=O)CSc1nnc(COc2ccccc2C2=NOC(c3ccc(Cl)cc3Cl)C2)n1NC(=O)c1ccccc1` (stereo unspecified) returned a minimal inhibitory concentration (MIC) in assay [1] of 64 µg/mL (≈ 102 µM). In assay [1], `CSc1nnc(COc2ccccc2C2=NOC(c3ccc(Cl)cc3Cl)C2)n1NC(C)=O` (stereo unspecified) had an MIC of 32 µg/mL (≈ 65 µM). Besides, in assay [2], the IC50 was 2.7 µg/mL (≈ 5.48 µM).

On to `CC(C)CSc1nnc(COc2ccccc2C2=NOC(c3ccc(Cl)cc3Cl)C2)n1NC(=O)CCl` (stereo unspecified), for which, in assay [1], inhibition of growth (MIC) required 1020 µg/mL (≈ 1800 µM). For `CCCCSc1nnc(COc2ccccc2C2=NOC(c3ccc(Cl)cc3Cl)C2)n1NC(C)=O` (stereo unspecified), the MIC in assay [1] was found to be 32 µg/mL (≈ 59.9 µM). Besides, the IC50 in assay [2] was found to be 2.6 µg/mL (≈ 4.86 µM). In assay [1], `CCCCSc1nnc(COc2ccccc2C2=NOC(c3ccc(Cl)cc3Cl)C2)n1NC(=O)CCl` (stereo unspecified) came in with an MIC of 32 µg/mL (≈ 56.2 µM). The 50% inhibitory concentration (IC50) in assay [2] amounted to 2.8 µg/mL (≈ 4.92 µM). On to `CC(=O)Nn1c(S)nnc1COc1ccccc1C1=NOC(c2ccc(Cl)cc2Cl)C1` (stereo unspecified), for which the MIC in assay [1] was determined as 8 µg/mL (≈ 16.7 µM). For the same compound, the IC50 in assay [2] was found to be 1.3 µg/mL (≈ 2.72 µM). As for `CCOC(=O)CSc1nnc(COc2ccccc2C2=NOC(c3ccc(Cl)cc3Cl)C2)n1NC(C)=O` (stereo unspecified), the MIC in assay [1] was more than 64 µg/mL. In turn, `CSc1nnc(COc2ccccc2C2=NOC(c3ccc(Cl)cc3Cl)C2)n1NC(=O)c1ccccc1` (stereo unspecified) registered an MIC in assay [1] of 32 µg/mL (≈ 57.7 µM). The IC50 in assay [2] was 2.2 µg/mL (≈ 3.97 µM). For `C=CCSc1nnc(COc2ccccc2C2=NOC(c3ccc(Cl)cc3Cl)C2)n1NC(=O)CCl` (stereo unspecified), the lowest concentration to inhibit growth in assay [1] (MIC) was 256 µg/mL (≈ 463 µM). `O=C(CCl)Nn1c(COc2ccccc2C2=NOC(c3ccc(Cl)cc3Cl)C2)nnc1Sc1ccccc1` (stereo unspecified) had an MIC in assay [1] of 128 µg/mL (≈ 217 µM). As for `C=CCSc1nnc(COc2ccccc2C2=NOC(c3ccc(Cl)cc3Cl)C2)n1NC(=O)c1ccccc1` (stereo unspecified), in assay [1], it took 128 µg/mL (≈ 221 µM) to inhibit growth (MIC). Consider `CC(=O)Nn1c(COc2ccccc2C2=NOC(c3ccc(Cl)cc3Cl)C2)nnc1Sc1ccccc1` (stereo unspecified), for which the MIC in assay [1] was more than 512 µg/mL.

In the case of `C=CCSc1nnc(COc2ccccc2C2=NOC(c3ccc(Cl)cc3Cl)C2)n1NC(C)=O` (stereo unspecified), in assay [1], it took 256 µg/mL (≈ 494 µM) to inhibit growth (MIC). For the compound `O=C(Nn1c(S)nnc1COc1ccccc1C1=NOC(c2ccc(Cl)cc2Cl)C1)c1ccccc1` (stereo unspecified), in assay [1], inhibition of growth (MIC) required 32 µg/mL (≈ 59.2 µM). Also, the IC50 in assay [2] was 1.7 µg/mL (≈ 3.15 µM).

Regarding `CCOC(=O)CC(=O)CSc1nnc(COc2ccccc2C2=NOC(c3ccc(Cl)cc3Cl)C2)n1NC(=O)CCl` (stereo unspecified), in assay [1], the MIC amounted to 128 µg/mL (≈ 200 µM). In turn, `CCOC(=O)CSc1nnc(COc2ccccc2C2=NOC(c3ccc(Cl)cc3Cl)C2)n1NC(=O)CCl` (stereo unspecified) had an MIC in assay [1] of 128 µg/mL (≈ 214 µM). `CCOC(=O)CC(=O)CSc1nnc(COc2ccccc2C2=NOC(c3ccc(Cl)cc3Cl)C2)n1NC(=O)c1ccccc1` (stereo unspecified) had an MIC in assay [1] of 512 µg/mL (≈ 766 µM). In assay [1], `O=C(Nn1c(COc2ccccc2C2=NOC(c3ccc(Cl)cc3Cl)C2)nnc1Sc1ccccc1)c1ccccc1` (stereo unspecified) returned an MIC of 256 µg/mL (≈ 415 µM). The same measure, in the same setting: the result for `CC(C)CSc1nnc(COc2ccccc2C2=NOC(c3ccc(Cl)cc3Cl)C2)n1NC(=O)c1ccccc1` (stereo unspecified) reads 512 µg/mL (≈ 858 µM). The compound `NCC[C@H](O)C(=O)N[C@@H]1C[C@H](N)[C@@H](O[C@H]2O[C@H](CN)[C@@H](O)[C@H](O)[C@H]2O)[C@H](O)[C@H]1O[C@H]1O[C@H](CO)[C@@H](O)[C@H](N)[C@H]1O` [AMIKACIN] gave an MIC in assay [3] of 2 µg/mL (≈ 3.42 µM). As to `CC[n+]1c(-c2ccccc2)c2cc(N)ccc2c2ccc(N)cc21.[Br-]` [HOMIDIUM BROMIDE], it took 12.5 µg/mL to inhibit growth in assay [3] (MIC). `NNC(=O)c1ccncc1` [ISONIAZID] showed a minimum inhibitory concentration (MIC) in assay [3] of 0.1 µg/mL (≈ 0.729 µM). This MIC lies about 120-fold lower than the previous one. `CC1COc2c(N3CCN(C)CC3)c(F)cc3c(=O)c(C(=O)O)cn1c23` (stereo unspecified) [OFLOXACIN] showed an MIC in assay [3] of 2 µg/mL (≈ 5.53 µM). This MIC is about 20-fold higher than that of the compound before. On to `CO[C@H]1/C=C/O[C@@]2(C)Oc3c(C)c(O)c4c(O)c(c(/C=N/N5CCN(C)CC5)c(O)c4c3C2=O)NC(=O)/C(C)=C\C=C\[C@H](C)[C@H](O)[C@@H](C)[C@@H](O)[C@@H](C)[C@H](OC(C)=O)[C@@H]1C` [RIFAMPIN], for which 1 µg/mL (≈ 1.22 µM) was the least that counted as inhibitory in assay [3] (MIC).

As usually defined, the MIC is the smallest concentration in the dilution series that meets the test's criterion for growth inhibition. A high value points to a need for much substance. One may read the IC50 as the midpoint of a concentration-inhibition curve.
